Reference: ChEMBL document CHEMBL4368913, “Design, Synthesis, and Biological Evaluation of 6-Substituted Thieno[3,2- d]pyrimidine Analogues as Dual Epidermal Growth Factor Receptor Kinase and Microtubule Inhibitors” (J Med Chem, 2019)

Columns and labels:
[1] = target: T1, Vascular endothelial growth factor receptor 2 (Homo sapiens, UniProt P35968); experiment: Inhibition of VEGFR2 (unknown origin)
RS4-11 = experiment: Antiproliferative activity against human RS4:11 cells after 72 hrs by MTT assay; assay type: functional, cell-based; settings: RS4-11, 72 h
How it was run: (§1)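 Cells in medium with 10% FBS, seeded at 8×10^3 per well, 18 h at 37 °C, 5% CO2, then graded compound concentrations (DMSO ≤0.25%) for 72 h. Viability by MTT. […] Mean ± SE of dose-response curves from at least three independent experiments.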

Jurkat = experiment: Antiproliferative activity against human Jurkat cells after 72 hrs by MTT assay; assay type: functional, cell-based; how it was run: as §1
HeLa = experiment: Antiproliferative activity against human HeLa cells after 72 hrs by MTT assay; assay type: functional, cell-based
A549 = experiment: Antiproliferative activity against human A549 cells after 72 hrs by MTT assay; assay type: functional, cell-based; settings: A549, 72 h
HT-29 = experiment: Antiproliferative activity against human HT-29 cells after 72 hrs by MTT assay; assay type: functional, cell-based; settings: HT-29, 72 h
B16 = experiment: Antitumor activity against mouse B16 cells allografted in C57BL/6 mouse assessed as reduction in tumor burden at 30 mg/kg, ip dosing starting on day 9 post tumor injection administered […] on day 9,11, 13 and 15 relative to control; assay type: functional; parameters: scale not given: the % may be the effect or the level left
How it was run: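 Male C57BL/6 mice, six weeks old, given 2.5×10^5 BL6-B16 murine melanoma cells subcutaneously in the dorsolateral flank in PBS. Once tumours were palpable, compound in 50 µL DMSO was given intraperitoneally every other day from day 9 (days 9, 11, 13, 15); controls received vehicle. Tumour volume compared with control; 5 animals per group; mean ± SEM.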

Tubulin (Bos taurus) = Tubulin (Bos taurus) (UniProt Q6B856+Q862L2+Q862F3); experiment: Inhibition of [3H]-colchicine binding to bovine brain tubulin at 1 to 5 uM after 20 mins relative to control
How it was run: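 Colchicine-binding inhibition in mixtures of 1 μM tubulin, 5 μM [3H]colchicine and test compound at 1 or 5 μM.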

[2] = target: Epidermal growth factor receptor (Homo sapiens, UniProt P00533); experiment: Inhibition of wild type EGFR (unknown origin) by bioluminescent ADP-glo kinase assay
Tubulin = Tubulin (Bos taurus, UniProt Q6B856+Q862L2+Q862F3); experiment: Inhibition of bovine brain tubulin polymerization after 20 mins
How it was run: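 Bovine brain tubulin (10 μM) preincubated with varying compound concentrations in 0.8 M monosodium glutamate, pH 6.6, at 30 °C, then chilled to 0 °C. 0.4 mM GTP added, mixtures warmed to 30 °C, assembly followed by turbidity at 350 nm.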

[3] = target: T1, Vascular endothelial growth factor receptor 2; experiment: Inhibition of wild type VEGFR2 (unknown origin) by bioluminescent ADP-glo kinase assay

Epidermal growth factor receptor, sequence (P00533 whole entry): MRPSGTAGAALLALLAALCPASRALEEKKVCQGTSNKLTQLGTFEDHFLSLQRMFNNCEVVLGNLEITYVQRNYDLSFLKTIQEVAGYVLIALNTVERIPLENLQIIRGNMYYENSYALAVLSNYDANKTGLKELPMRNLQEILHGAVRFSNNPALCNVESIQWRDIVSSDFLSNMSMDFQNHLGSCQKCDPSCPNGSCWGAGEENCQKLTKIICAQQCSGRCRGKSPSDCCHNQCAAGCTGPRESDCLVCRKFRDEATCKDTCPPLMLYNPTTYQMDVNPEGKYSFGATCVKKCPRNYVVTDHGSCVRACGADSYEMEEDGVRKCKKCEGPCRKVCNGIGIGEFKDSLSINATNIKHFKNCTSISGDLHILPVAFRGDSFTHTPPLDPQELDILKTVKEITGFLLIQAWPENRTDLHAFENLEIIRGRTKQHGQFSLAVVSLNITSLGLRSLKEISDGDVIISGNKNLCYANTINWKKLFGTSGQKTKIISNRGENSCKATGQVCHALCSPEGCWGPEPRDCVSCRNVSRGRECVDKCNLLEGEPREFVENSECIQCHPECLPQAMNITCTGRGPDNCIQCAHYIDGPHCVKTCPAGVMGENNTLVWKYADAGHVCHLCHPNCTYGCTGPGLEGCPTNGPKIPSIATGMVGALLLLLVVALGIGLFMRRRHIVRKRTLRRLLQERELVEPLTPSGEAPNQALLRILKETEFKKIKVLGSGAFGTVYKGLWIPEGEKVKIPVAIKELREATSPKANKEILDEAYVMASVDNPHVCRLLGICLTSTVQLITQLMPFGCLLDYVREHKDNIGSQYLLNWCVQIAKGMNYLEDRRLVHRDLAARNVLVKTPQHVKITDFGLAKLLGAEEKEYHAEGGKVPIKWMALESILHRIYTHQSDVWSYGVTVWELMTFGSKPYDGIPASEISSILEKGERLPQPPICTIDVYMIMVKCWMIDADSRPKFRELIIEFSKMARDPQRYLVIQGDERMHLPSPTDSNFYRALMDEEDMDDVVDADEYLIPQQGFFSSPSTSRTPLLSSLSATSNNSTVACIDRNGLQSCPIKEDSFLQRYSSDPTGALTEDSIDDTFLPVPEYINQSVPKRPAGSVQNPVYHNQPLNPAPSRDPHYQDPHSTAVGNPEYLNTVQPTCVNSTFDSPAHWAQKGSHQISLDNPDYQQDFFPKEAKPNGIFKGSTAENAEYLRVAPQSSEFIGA
T1 sequence (P35968 whole entry): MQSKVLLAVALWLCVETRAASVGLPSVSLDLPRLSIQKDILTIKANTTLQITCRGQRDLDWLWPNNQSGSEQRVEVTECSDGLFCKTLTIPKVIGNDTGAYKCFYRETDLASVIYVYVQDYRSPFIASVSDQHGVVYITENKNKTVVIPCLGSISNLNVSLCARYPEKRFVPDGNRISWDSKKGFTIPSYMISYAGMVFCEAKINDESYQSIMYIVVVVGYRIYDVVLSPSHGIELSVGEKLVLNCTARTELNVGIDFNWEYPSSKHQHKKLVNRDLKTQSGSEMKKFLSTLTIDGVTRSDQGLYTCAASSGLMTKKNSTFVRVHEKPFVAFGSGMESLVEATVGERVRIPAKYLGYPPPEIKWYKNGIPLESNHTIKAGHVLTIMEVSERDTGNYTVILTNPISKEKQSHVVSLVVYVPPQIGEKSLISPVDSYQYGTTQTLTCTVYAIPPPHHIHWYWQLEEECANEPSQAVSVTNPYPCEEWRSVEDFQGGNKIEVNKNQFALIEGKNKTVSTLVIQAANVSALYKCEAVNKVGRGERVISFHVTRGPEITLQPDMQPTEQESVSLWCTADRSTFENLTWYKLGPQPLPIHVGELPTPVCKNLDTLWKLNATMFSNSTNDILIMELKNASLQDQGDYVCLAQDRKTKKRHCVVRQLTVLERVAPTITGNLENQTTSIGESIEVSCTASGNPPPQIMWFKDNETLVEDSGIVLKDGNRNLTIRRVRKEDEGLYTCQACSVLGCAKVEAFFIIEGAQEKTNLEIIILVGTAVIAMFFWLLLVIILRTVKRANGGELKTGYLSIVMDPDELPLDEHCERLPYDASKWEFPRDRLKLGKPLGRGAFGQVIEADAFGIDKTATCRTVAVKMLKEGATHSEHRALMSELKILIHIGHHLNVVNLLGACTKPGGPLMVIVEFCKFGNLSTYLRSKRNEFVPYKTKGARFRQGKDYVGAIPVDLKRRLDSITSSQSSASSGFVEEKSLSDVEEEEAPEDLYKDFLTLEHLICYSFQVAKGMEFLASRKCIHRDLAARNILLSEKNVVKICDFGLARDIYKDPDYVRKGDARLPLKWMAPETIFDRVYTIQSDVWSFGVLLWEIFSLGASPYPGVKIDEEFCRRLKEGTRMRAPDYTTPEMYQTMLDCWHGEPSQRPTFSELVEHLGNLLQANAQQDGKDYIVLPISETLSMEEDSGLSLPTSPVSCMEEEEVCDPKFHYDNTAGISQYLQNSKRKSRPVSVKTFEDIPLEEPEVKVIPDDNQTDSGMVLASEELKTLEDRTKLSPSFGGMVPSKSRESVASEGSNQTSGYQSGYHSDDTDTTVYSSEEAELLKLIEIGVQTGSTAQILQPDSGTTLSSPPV

Row | IC50 [1] | IC50 (RS4-11) | IC50 (Jurkat) | IC50 (HeLa) | IC50 (A549) | IC50 (HT-29) | inhibition (Tubulin (Bos taurus)) | IC50 [2] | IC50 (Tubulin) | IC50 [3] | SMILES | Activity (B16)
1 |  | 1900 nM | 260 nM | 450 nM | 13500 nM | 1900 nM |  |  |  |  | COc1cc(Nc2ncnc3cc(-c4ccc(F)cc4)sc23)cc(OC)c1OC | 
2 |  | 5 nM | 3 nM | 90 nM | 600 nM | 87 nM | 36% | 273 nM | 3300 nM |  | COc1cc(Nc2ncnc3cc(-c4ccc(Cl)cc4)sc23)cc(OC)c1OC | 
3 |  | 260 nM | 10 nM | 170 nM | 2300 nM | 350 nM |  | 23 nM | 10000 nM | > 1000 nM | COc1cc(Nc2ncnc3cc(-c4ccccc4)sc23)cc(OC)c1OC | 
4 |  | 4 nM | 5 nM | 170 nM | 430 nM | 60 nM | 31% | 52 nM | 2800 nM | > 1000 nM | COc1ccc(-c2cc3ncnc(Nc4cc(OC)c(OC)c(OC)c4)c3s2)cc1 | 

Further lines, the molecule ahead of its results:

Row | SMILES | IC50 [1] | IC50 (RS4-11) | IC50 (Jurkat) | IC50 (HeLa) | IC50 (A549) | IC50 (HT-29) | inhibition (Tubulin (Bos taurus)) | IC50 [2] | IC50 (Tubulin) | IC50 [3] | Activity (B16)
5 | c1ccc(-c2cc3ncnc(Nc4ccc5[nH]ccc5c4)c3s2)cc1 | 80 nM |  |  |  |  |  |  |  |  |  | 
6 | COc1ccc(/C=C\c2cc(OC)c(OC)c(OC)c2)cc1OP(=O)([O-])[O-].[Na+].[Na+] [FOSBRETABULIN DISODIUM] |  |  |  |  |  |  |  |  |  |  | 34.9%
7 | COc1cc(Nc2ncnc3cc(-c4cccs4)sc23)cc(OC)c1OC |  | 360 nM | 80 nM | 1700 nM | 5100 nM | 210 nM |  | 2.5 nM | 18000 nM | > 1000 nM | 
